Reference: ChEMBL document CHEMBL1155958, “Inhibition of oxidative metabolism of tocopherols with omega-N-heterocyclic derivatives of vitamin E” (Bioorg Med Chem, 2008)
Values belong to the molecule of their own block, whether it stands above or below them. The source made the active and inactive calls. No cut-off for these calls is given here.

How the values were obtained:
[1] = biological target: T1, Cytochrome P450 4F2 (Homo sapiens, UniProt P78329); assay: Inhibition of CYP4F2-mediated gamma-tocopherol metabolism in human HepG2/C3A cells preincubated for 4 hrs and continued for 48 hrs; format: cell-based; settings: for Activity: human, hepg2/c3a, 48 h
T1 sequence (P78329 whole entry): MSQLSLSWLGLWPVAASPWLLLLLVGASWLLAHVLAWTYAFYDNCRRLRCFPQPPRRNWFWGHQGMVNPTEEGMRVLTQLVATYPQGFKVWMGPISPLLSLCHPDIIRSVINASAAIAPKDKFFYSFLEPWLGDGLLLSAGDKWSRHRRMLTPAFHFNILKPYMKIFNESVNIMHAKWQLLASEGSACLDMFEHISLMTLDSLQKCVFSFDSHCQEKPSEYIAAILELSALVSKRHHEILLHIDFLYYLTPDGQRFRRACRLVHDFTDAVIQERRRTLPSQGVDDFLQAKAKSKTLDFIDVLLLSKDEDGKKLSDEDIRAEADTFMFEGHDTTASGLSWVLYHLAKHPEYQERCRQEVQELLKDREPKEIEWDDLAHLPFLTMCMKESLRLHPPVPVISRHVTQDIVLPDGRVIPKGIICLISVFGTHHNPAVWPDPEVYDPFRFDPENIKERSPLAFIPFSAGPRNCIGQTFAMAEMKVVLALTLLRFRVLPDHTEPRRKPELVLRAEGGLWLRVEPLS
Procedure, shortened: (§1)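 Confluent HepG2/C3A monolayers pre-incubated 4 hr with inhibitor (ethanol stock) or ethanol vehicle. Medium then replaced with fresh medium containing γ-tocopherol, 25 µM final, plus inhibitor again. After 48 hr, medium analysed by GC-MS for 3'- and 5'-carboxychromanols, with d9-α-CEHC internal standard. Results given as percent inhibition, means and standard deviation.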

[2] = biological target: T1, Cytochrome P450 4F2; assay: Inhibition of CYP4F2-mediated gamma-tocopherol metabolism in human HepG2/C3A cells at 1 uM preincubated for 6 hrs and continued for 24 hrs; format: cell-based
Procedure, shortened: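 Confluent HepG2/C3A monolayers exposed to 1 µM inhibitor for 6 hr. Then incubated 24 hr in medium with 25 µM γ-tocopherol, inhibitor not replaced. Medium carboxychromanol metabolites measured by GC-MS against d9-α-CEHC internal standard.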

[3] = tested on: Mus musculus; assay: Enrichment in delta-tocopherol in FVB/N mouse liver assessed as doubling in delta-tocopherol/alpha-tocopherol ratio at 500 mg/kg in delta-tocopherol rich diet for 10 days; format: functional, organism-based; set-up: dose 500 mg/kg
[4] = tested on: Mus musculus; assay: Enrichment in delta-tocopherol in FVB/N mouse bile assessed as tripling in delta-tocopherol/alpha-tocopherol ratio at 500 mg/kg in delta-tocopherol rich diet for 10 days; format: functional, organism-based; set-up: dose 500 mg/kg
[5] = biological target: T2, Cytochrome P450 3A4 (Homo sapiens, UniProt P08684); assay: Inhibition of CYP3A4 in human HepG2/C3A cells assessed as testosterone-6-hydroxylase activity; format: ADME, cell-based
Procedure, shortened: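 Confluent HepG2/C3A cultures pre-incubated 4 hr with inhibitor or ethanol control, then given 50 µM testosterone. After 48 hr, medium extracted with ethyl acetate and 6-hydroxytestosterone measured as its trimethylsilyl ether by GC-MS. Percent inhibition reported as means and standard deviation.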

[6] = biological target: T2, Cytochrome P450 3A4; assay: Inhibition of human recombinant CYP3A4 expressed in insect cell microsome assessed as testosterone-6-hydroxylase activity at 4 uM after 60 mins; format: ADME, microsomes; settings: recombinant enzyme, 1 h
Procedure, shortened: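 Insect-cell microsomes expressing only recombinant human CYP3A4 (20 pmol P450) incubated 60 min with 200 µM testosterone, 1 mM NADPH and 0.25% BSA in […], pH 7.4, with or without inhibitor. Reaction stopped with cold ethanol and extracted with hexane/MTBE (7:1). 6-OH-testosterone expressed as nmol per nmol membrane cholesterol.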

[7] = biological target: T3, CYP4F2 (Homo sapiens, UniProt P78329); assay: Inhibition of CYP4F2-mediated gamma-tocopherol metabolism in human HepG2/C3A cells at 20 nM preincubated for 4 hrs and continued for 48 hrs; format: cell-based; settings: probe gamma-tocopherol; procedure, shortened: as §1
T3 sequence (P78329 whole entry): T1 sequence (P78329 whole entry)

[8] = biological target: T3, CYP4F2; assay: Inhibition of CYP4F2-mediated gamma-tocopherol metabolism in human HepG2/C3A cells at 1.0 uM preincubated for 4 hrs and continued for 48 hrs; format: cell-based; settings: probe gamma-tocopherol; procedure, shortened: as §1

T2 sequence (P08684 whole entry): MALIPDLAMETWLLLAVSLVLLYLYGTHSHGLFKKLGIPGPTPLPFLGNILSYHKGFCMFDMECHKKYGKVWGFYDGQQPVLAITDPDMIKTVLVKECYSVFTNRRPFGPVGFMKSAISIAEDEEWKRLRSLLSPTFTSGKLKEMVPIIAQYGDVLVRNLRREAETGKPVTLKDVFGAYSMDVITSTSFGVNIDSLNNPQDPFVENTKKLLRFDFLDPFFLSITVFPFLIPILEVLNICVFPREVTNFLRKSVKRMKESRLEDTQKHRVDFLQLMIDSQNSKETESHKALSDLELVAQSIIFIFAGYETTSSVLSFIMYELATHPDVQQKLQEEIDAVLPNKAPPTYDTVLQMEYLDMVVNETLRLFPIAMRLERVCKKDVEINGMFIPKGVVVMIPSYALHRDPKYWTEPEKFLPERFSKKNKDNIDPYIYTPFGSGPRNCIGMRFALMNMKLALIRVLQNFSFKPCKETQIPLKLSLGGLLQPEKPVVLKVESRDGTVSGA

Activity [1]: Not Active
SMILES: Cc1c(C)c2c(c(C)c1O)CC[C@@](C)(CCCCCCCCCn1nc3ccccc3n1)O2

IC50 ([1]; read-out: ED50 (the source's name)): 1 nM | Activity [2]: Active | Activity [5]: Active | inhibition (INH) [6]: 90%
SMILES: Cc1c(C)c2c(c(C)c1O)CC[C@@](C)(CCCCCCCCCn1ccnc1)O2
Activity [3]: Active | Activity [4]: Active

Activity [1]: Not Active
SMILES: Cc1c(C)c2c(c(C)c1O)CC[C@@](C)(CCCCCCCCCn1nnc3ccccc31)O2

inhibition at 48 h, 0.02 µM [7]: 42% | Activity [5]: Active
SMILES: Cc1c(C)c2c(c(C)c1O)CC[C@@](C)(CCCCCCCCCn1cncn1)O2

Activity [1]: Not Active
SMILES: Cc1c(C)c2c(c(C)c1O)CC[C@@](C)(CCCCCCCCCn1cnc3ccccc31)O2

inhibition at 48 h, 1 µM [8]: 36% | Activity [5]: Active
SMILES: Cc1c(C)c2c(c(C)c1O)CC[C@@](C)(CCCCCCCCCn1ccnn1)O2
